Measurements as given in ChEMBL document CHEMBL1144684, “Evaluation of a series of naphthamides as potent, orally active vascular endothelial growth factor receptor-2 tyrosine kinase inhibitors” (J Med Chem, 2008).
Converted amounts (≈) assume the structure as drawn. The source made the active and inactive calls. The rule behind the calls is not given here.

Columns and labels:
[1] = molecular target: T1, Aurora kinase A (Homo sapiens, UniProt O14965); assay: Inhibition of Aurora A
T1 sequence (O14965 whole entry): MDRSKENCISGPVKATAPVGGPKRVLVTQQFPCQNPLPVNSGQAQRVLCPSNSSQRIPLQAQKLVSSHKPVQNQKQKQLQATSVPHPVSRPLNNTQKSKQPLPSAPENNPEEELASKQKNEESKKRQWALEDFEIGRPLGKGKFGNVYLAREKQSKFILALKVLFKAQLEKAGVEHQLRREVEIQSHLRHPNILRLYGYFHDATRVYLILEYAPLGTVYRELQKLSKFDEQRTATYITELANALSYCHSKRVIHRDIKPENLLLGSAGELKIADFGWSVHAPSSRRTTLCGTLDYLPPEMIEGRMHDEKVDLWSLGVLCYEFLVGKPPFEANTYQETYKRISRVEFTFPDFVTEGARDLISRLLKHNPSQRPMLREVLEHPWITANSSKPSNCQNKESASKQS

[2] = molecular target: Vascular endothelial growth factor receptor 2 (Homo sapiens, UniProt P35968)
Sequence of Vascular endothelial growth factor receptor 2 (P35968 whole entry): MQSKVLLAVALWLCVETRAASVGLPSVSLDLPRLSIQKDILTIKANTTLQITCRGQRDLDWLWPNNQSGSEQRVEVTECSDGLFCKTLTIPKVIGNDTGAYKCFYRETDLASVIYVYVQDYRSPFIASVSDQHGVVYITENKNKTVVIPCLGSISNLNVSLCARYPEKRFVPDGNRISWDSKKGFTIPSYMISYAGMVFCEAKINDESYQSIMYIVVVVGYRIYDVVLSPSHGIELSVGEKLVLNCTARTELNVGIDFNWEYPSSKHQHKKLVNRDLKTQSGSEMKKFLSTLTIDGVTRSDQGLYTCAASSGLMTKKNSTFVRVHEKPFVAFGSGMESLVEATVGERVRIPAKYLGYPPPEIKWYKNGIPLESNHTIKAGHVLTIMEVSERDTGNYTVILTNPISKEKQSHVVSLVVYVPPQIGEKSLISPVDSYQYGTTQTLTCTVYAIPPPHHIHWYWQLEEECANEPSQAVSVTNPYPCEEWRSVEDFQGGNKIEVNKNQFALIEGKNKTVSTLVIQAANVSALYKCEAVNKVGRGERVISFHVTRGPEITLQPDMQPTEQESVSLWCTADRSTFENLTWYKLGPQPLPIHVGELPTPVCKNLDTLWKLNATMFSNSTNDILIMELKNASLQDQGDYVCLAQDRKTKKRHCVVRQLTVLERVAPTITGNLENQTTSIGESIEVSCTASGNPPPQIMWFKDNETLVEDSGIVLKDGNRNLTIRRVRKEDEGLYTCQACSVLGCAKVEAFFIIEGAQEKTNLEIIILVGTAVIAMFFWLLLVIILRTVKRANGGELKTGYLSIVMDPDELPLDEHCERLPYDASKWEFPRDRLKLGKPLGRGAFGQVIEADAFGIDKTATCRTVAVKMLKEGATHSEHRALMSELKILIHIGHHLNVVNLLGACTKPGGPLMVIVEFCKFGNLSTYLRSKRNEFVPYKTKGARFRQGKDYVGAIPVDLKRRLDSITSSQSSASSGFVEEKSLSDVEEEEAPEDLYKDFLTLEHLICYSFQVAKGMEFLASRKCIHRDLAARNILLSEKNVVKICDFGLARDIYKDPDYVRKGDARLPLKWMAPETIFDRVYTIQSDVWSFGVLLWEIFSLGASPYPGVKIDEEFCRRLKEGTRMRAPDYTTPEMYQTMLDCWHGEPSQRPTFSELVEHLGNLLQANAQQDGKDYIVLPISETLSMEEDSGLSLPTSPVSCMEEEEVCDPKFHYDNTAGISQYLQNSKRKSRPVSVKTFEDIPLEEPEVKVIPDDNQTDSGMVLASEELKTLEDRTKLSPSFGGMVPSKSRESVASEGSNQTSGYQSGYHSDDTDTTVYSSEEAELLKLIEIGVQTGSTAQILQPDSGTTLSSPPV

[3] = tested on: HUVEC; assay: Inhibition of bFGF-induced proliferation of HUVEC; assay type: functional, cell-based; settings: Homo sapiens
In short: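 HUVEC seeded at 3000/well in DMEM with 10% FBS, 22 h; 2 h preincubation with serial compound dilutions, then 50 ng/mL VEGF or 20 ng/mL bFGF for 72 h at 37 °C. Freeze–thaw, CyQuant DNA dye read-out; IC50 by four-parameter logistic fit, averaged over ≥2 experiments.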

[4] = molecular target: Aurora kinase B (Homo sapiens, UniProt Q96GD4); assay: Inhibition of Aurora B
Sequence of Aurora kinase B (Q96GD4 whole entry): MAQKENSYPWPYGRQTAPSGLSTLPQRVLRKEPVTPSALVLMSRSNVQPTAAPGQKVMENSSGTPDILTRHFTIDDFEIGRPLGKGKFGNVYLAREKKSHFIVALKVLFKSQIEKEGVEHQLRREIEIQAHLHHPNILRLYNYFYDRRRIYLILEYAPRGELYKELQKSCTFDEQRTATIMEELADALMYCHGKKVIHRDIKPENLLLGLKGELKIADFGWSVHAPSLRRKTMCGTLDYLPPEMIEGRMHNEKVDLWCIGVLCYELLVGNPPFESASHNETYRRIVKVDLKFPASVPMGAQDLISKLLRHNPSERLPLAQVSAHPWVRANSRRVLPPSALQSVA

[5] = molecular target: Hepatocyte growth factor receptor (Homo sapiens, UniProt P08581); assay: Inhibition of c-Met
Sequence of Hepatocyte growth factor receptor (P08581 whole entry): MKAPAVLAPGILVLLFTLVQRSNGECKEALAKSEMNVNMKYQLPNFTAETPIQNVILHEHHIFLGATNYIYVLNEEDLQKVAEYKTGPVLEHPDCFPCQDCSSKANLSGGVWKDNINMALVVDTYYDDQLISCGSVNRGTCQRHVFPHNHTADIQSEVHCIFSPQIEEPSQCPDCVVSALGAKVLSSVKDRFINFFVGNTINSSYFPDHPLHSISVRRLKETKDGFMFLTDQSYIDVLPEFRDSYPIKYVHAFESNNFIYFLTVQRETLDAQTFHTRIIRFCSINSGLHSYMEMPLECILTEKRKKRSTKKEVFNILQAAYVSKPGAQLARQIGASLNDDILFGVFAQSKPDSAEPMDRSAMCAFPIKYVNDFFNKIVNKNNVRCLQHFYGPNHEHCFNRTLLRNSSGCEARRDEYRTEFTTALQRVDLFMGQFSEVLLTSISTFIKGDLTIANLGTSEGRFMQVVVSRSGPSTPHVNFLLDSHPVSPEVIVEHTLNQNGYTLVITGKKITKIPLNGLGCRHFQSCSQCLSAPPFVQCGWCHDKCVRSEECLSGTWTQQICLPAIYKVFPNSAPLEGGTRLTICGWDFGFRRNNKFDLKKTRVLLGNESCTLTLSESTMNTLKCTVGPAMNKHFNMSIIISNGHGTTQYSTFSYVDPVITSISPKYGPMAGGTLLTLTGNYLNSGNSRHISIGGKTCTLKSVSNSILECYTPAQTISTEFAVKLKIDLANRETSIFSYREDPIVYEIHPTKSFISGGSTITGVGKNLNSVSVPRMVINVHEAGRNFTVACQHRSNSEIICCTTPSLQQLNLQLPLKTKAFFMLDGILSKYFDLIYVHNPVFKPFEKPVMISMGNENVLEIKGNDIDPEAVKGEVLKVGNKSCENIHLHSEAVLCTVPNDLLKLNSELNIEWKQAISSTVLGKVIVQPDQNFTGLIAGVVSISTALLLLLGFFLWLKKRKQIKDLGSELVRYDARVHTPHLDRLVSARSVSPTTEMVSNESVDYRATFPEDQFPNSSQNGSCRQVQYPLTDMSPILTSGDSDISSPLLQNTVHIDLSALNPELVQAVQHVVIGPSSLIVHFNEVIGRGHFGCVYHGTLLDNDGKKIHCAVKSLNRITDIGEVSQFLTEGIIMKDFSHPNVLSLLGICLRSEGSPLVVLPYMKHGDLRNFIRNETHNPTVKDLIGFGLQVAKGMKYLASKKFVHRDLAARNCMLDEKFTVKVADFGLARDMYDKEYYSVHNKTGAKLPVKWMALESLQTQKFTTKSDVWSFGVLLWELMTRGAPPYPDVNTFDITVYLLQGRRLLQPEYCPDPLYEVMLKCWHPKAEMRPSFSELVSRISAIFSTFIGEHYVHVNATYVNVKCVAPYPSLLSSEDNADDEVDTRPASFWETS

[6] = molecular target: Tyrosine-protein kinase Lck (Homo sapiens, UniProt P06239); assay: Inhibition of Lck
Sequence of Tyrosine-protein kinase Lck (P06239 whole entry): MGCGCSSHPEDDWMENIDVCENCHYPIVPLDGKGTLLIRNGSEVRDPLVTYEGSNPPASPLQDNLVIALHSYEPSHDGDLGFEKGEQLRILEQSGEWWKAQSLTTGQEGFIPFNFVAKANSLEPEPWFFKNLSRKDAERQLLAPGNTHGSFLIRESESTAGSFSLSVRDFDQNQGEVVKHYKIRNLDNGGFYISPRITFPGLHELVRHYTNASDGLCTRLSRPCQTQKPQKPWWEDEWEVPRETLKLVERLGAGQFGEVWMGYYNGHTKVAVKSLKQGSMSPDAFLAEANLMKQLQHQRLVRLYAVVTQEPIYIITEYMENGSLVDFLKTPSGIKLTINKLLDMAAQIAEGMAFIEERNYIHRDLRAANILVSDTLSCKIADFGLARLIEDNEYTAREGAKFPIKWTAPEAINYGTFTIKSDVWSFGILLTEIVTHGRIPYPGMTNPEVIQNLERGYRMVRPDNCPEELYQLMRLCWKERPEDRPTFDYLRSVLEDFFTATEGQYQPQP

[7] = molecular target: Angiopoietin-1 receptor (Homo sapiens, UniProt Q02763); assay: Inhibition of Tie2
Sequence of Angiopoietin-1 receptor (Q02763 whole entry): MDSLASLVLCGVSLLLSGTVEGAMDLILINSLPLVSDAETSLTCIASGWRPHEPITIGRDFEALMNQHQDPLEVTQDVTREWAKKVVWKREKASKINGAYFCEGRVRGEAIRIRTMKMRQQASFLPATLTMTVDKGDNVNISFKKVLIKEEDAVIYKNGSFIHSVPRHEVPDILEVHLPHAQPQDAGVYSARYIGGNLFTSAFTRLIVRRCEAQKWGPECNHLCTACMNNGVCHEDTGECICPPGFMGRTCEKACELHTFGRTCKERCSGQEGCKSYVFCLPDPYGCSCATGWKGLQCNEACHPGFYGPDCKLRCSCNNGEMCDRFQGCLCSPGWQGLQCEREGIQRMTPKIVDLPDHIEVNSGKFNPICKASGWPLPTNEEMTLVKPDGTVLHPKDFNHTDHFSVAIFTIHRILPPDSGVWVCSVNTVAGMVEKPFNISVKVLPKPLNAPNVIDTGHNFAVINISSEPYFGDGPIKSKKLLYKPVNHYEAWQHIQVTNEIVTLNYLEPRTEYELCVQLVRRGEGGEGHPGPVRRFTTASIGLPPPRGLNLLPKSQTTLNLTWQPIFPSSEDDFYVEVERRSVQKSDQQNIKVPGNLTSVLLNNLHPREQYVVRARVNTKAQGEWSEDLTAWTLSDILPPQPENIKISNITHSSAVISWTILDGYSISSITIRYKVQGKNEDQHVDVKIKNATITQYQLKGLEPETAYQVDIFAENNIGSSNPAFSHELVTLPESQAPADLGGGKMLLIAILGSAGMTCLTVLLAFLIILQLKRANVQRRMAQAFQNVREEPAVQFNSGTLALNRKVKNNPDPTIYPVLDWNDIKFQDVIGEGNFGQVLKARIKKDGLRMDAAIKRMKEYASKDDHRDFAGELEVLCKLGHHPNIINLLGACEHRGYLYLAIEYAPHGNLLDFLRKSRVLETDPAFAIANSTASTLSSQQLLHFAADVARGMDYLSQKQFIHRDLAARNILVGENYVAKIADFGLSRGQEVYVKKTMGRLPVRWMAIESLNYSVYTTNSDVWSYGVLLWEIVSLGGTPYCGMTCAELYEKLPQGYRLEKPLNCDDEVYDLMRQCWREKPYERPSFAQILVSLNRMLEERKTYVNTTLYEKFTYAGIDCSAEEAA

[8] = tested on: HUVEC; assay: Inhibition of VEGF-induced proliferation of HUVEC; assay type: functional, cell-based; settings: Homo sapiens
[9] = tested on: HUVEC; assay: Selectivity of IC50 for VEGF-induced proliferation over IC50 for bFGF-induced proliferation of HUVEC; assay type: functional, Homo sapiens
In short: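 HUVECs were seeded at 3000 cells/well in DMEM/10% FBS with pen/strep and cultured for 22 h. They were preincubated 2 h with serially diluted compound, then stimulated with 50 ng/mL VEGF or 20 ng/mL bFGF for 72 h at 37 °C, 5% CO2. Cells were washed, frozen at -70 °C and stained with CyQuant. IC50s came from a four-parameter logistic fit, averaged over ≥2 experiments; the VEGF IC50 was compared against the bFGF IC50.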

[10] = Aqueous solubility in 0.01 N Hcl; assay type: physicochemical
[11] = molecular target: Vascular endothelial growth factor receptor 3 (Homo sapiens) (UniProt P35916); assay: Inhibition of human VEGFR3
[12] = Intrinsic clearance in human liver microsomes at 1 uM; assay type: ADME, Microsome; settings: read-out: Stability
In short: (§1)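 Human or rat liver microsomes (0.25 mg protein/mL) with 1 mM NADPH, 2 mM MgCl2 in 50 mM potassium phosphate pH 7.4 at 37 °C; compound 1 µM final. Sampled 0–40 min into acetonitrile, LC-MS/MS; ln % remaining vs time slope gives T1/2; CLint = (0.693/T1/2)/0.25 mg/mL.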

[13] = Half life in Sprague-Dawley rat at 0.5 mg/kg, iv; assay type: ADME, organism-based; design: dose 0.5 mg/kg, route intravenous; settings: in vivo
In short: (§2)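 Male Sprague–Dawley rats dosed iv via femoral vein as DMSO solution (1 or 0.5 mg/kg) or po by gavage as OraPlus suspension (pH 2.0–2.2 with methanesulfonic acid; 10 or 2 mg/kg). Serial jugular blood over 12–24 h; plasma acetonitrile precipitation, LC-MS/MS (MRM) with internal standard; noncompartmental parameters.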

[14] = AUC (0 to infinity) in Sprague-Dawley rat at 2 mg/kg, po; assay type: ADME, organism-based; design: time infinity, dose 2 mg/kg, route oral; settings: plasma; in short: as §2
[15] = Cmax in Sprague-Dawley rat at 2 mg/kg, po; assay type: ADME, organism-based; design: dose 2 mg/kg, route oral; settings: in vivo; in short: as §2
[16] = Tmax in Sprague-Dawley rat at 2 mg/kg, po; assay type: ADME, organism-based; design: dose 2 mg/kg, route oral; settings: in vivo
In short: (§3)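 Male Sprague–Dawley rats dosed iv at 0.5 mg/kg as DMSO solution or po at 2 mg/kg as suspension in 100% OraPlus. Serial jugular blood, plasma LC-MS/MS quantitation, noncompartmental analysis.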

[17] = Volume of distribution at steady state in Sprague-Dawley rat at 0.5 mg/kg, iv; assay type: ADME, organism-based; design: dose 0.5 mg/kg, route intravenous; settings: in vivo, read-out: Vdss; in short: as §3
[18] = Clearance in Sprague-Dawley rat at 0.5 mg/kg, iv; assay type: ADME, organism-based; design: dose 0.5 mg/kg, route intravenous; settings: in vivo; in short: as §2
[19] = Intrinsic clearance in rat liver microsomes at 1 uM; assay type: ADME, Microsome; settings: read-out: Stability; in short: as §1
[20] = Oral bioavailability in Sprague-Dawley rat at 2 mg/kg; assay type: ADME, organism-based; settings: in vivo; in short: as §3

Row | Structure (SMILES) | IC50 [1] | IC50 [2] | IC50 [3] | IC50 [4] | IC50 [5] | IC50 [6] | IC50 [7] | IC50 [8] | Selectivity ratio [9] | solubility [10] | Activity [11] | microsomal CLint at 1 µM [12] | half-life [13] | AUC(0-inf) [14] | Cmax [15] | Tmax [16] | Vd [17] | clearance [18] | microsomal CLint at 1 µM [19] | bioavailability [20]
1 | COc1cc2nccc(Oc3ccc4c(C(=O)NCC5CC5)cccc4c3)c2cc1OC | 840 nM | 11 nM | 1140 nM | 10 nM | 5300 nM | 1100 nM | 9400 nM | 22 nM |  |  |  |  |  |  |  |  |  |  |  | 
2 | COc1cc2nccc(Oc3ccc4c(C(=O)NC(C)(C)C)cccc4c3)c2cc1OC | 3700 nM | 1500 nM |  |  | 11000 nM | 4300 nM | 25000 nM |  | >100 |  |  |  |  |  |  |  |  |  |  | 
3 | COc1cc2nccc(Oc3ccc4c(C(=O)Nc5ccc(Cl)cc5)cccc4c3)c2cc1OC | 371 nM |  | 1140 nM |  |  |  | 580 nM | 7.6 nM |  | 1.1 µg/mL (≈ 2.27 µM) |  |  |  |  |  |  |  |  |  | 
4 | COCCNC(=O)c1cccc2cc(Oc3ncnc4cc(OC)c(OC)cc34)ccc12 | 25000 nM | 314 nM |  | 385 nM | 20000 nM |  | 8300 nM |  | >100 |  | Active |  |  |  |  |  |  |  |  | 
5 | COc1cc2nccc(Oc3ccc4c(C(=O)NC5(C)CC5)cccc4c3)c2cc1OC | 560 nM |  | 1140 nM | 62 nM | 5000 nM | 2000 nM | 1100 nM | 70 nM |  |  |  |  |  |  |  |  |  |  |  | 
6 | COc1cc2nccc(Oc3ccc4c(C(=O)NC5CCCC5)cccc4c3)c2cc1OC | 620 nM | 15 nM | 1140 nM |  | 3200 nM | 1300 nM | 1400 nM | 6.6 nM | >100 |  |  |  |  |  |  |  |  |  |  | 
7 | COc1cc2nccc(Oc3ccc4c(C(=O)NC5CCC5)cccc4c3)c2cc1OC | 440 nM | 1.3 nM | 1140 nM |  | 7600 nM | 1000 nM | 4000 nM | 6.8 nM | >100 |  |  |  |  |  |  |  |  |  |  | 
8 | COCCCNC(=O)c1cccc2cc(Oc3ccnc4cc(OC)c(OC)cc34)ccc12 | 3500 nM | 4.2 nM |  |  |  | 1000 nM | 8300 nM | 7.1 nM | >100 |  |  |  |  |  |  |  |  |  |  | 
9 | COc1ccc2c(Oc3ccc4c(C(N)=O)cccc4c3)ccnc2c1 | 8300 nM |  |  | 130 nM | 20000 nM |  | 25000 nM | 16 nM |  |  |  |  |  |  |  |  |  |  |  | 
10 | COc1cc2nccc(Oc3ccc4c(C(=O)NC5CC5)cccc4c3)c2cc1C(N)=O | 4400 nM | 0.37 nM |  | 185 nM | 20000 nM |  | 1800 nM | 1.2 nM | >100 |  |  | 12 µL/min/mg | 75.6 min | 900 ng·h/mL | 715 ng/mL | 40.2 min | 0.379 L/kg | 8.47 mL/min/kg | 16 µL/min/mg | 39%
11 | COCCNC(=O)c1cccc2cc(Oc3ccnc4cc(OC)ccc34)ccc12 | 8300 nM | 28 nM |  |  | 20000 nM |  | 25000 nM | 20 nM | >100 |  |  |  |  |  |  |  |  |  |  | 
12 | CNC(=O)c1cccc2cc(Oc3ccnc4cc(OC)c(OC)cc34)ccc12 | 3600 nM |  | 46 nM | 110 nM | 20000 nM | 700 nM | 25000 nM | 0.45 nM |  |  |  |  |  |  |  |  |  |  |  | 
13 | CCCNC(=O)c1cccc2cc(Oc3ccnc4cc(OC)c(OC)cc34)ccc12 | 1700 nM |  | 600 nM |  |  | 1300 nM | 4300 nM | 7.4 nM |  |  |  |  |  |  |  |  |  |  |  | 
14 | COc1cc2nccc(Oc3ccc4c(C(N)=O)cccc4c3)c2cc1C(N)=O | 6800 nM |  |  | 390 nM | 7400 nM |  | 5300 nM |  |  |  |  |  |  |  |  |  |  |  |  | 
15 | COc1cc2nccc(Oc3ccc4c(C(=O)NCC(F)(F)F)cccc4c3)c2cc1OC | 930 nM | 3.8 nM | 1140 nM | 16 nM | 20000 nM | 25000 nM | 25000 nM | 24 nM |  |  |  |  |  |  |  |  |  |  |  | 
16 | CCNC(=O)c1cccc2cc(Oc3ccnc4cc(OC)c(OC)cc34)ccc12 | 1500 nM | 1.3 nM | 150 nM | 46 nM | 20000 nM | 1200 nM | 25000 nM | 0.33 nM | >100 |  |  |  |  |  |  |  |  |  |  | 
17 | COc1cc2nccc(Oc3ccc4c(C(=O)NC(C)C)cccc4c3)c2cc1OC | 3600 nM | 5.9 nM | 1140 nM | 190 nM | 20000 nM | 1800 nM | 25000 nM | 4.4 nM | >100 |  |  |  |  |  |  |  |  |  |  | 
18 | COc1ccc2c(Oc3ccc4c(C(=O)NC5CC5)cccc4c3)ccnc2c1 | 8300 nM | 0.45 nM |  |  | 20000 nM |  | 8300 nM | 3.4 nM | >100 |  |  |  |  |  |  |  |  |  |  | 
19 | COc1cc2ncnc(Oc3ccc4c(C(N)=O)cccc4c3)c2cc1OC | 8300 nM |  |  | 680 nM | 20000 nM |  | 8300 nM | 16 nM |  |  |  |  |  |  |  |  |  |  |  | 
20 | COc1cc2ncnc(Oc3ccc4c(C(=O)NC5CC5)cccc4c3)c2cc1OC | 8300 nM | 2.9 nM |  | 360 nM | 20000 nM |  | 7400 nM | 7.3 nM | >100 |  |  |  |  |  |  |  |  |  |  | 
